For data set [1], the system named is Leishmania major. The data set can be described thus: Antiparasitic activity against amastigotes of delta-null mutant Leishmania major AP3 after 3 days by Alamar blue assay. In kind it is functional, organism-based. As to conditions: AP3, 72 h; call rule not given here.
The test system of data set [2] is Leishmania major. Nature of the data set: Drug uptake in Leishmania major MHOM/JL/80/Friedlin AP3delta-null mutant at 5 uM for 15 mins by liquid scintillation counting. In kind it is ADME, organism-based. The settings on record: in vivo, 0.25 h. The gist of the method: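 Promastigotes from 48-h cultures were washed in PBS and resuspended at 2 × 10^7/ml in HEPES-buffered saline, pH 7. They were exposed to 5 μM [14C]sitamaquine for 15 min, chilled on ice, then washed 10 min on ice in PBS with 100 μM unlabelled sitamaquine and twice more in PBS. Pellets were lysed in 1% Triton X-100. Scintillation counts were normalised to Bradford protein.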

Data set [3] has as its system Leishmania major. The data set can be described thus: Drug uptake in AP3-complemented Leishmania major MHOM/JL/80/Friedlin at 5 uM for 15 mins by liquid scintillation counting. In kind it is ADME, organism-based. The settings on record: in vivo, 0.25 h. A digest of the protocol: (§1)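 PBS-washed parasites at 2 × 10^7/ml in HBS (pH 7) were incubated with 5 μM [14C]sitamaquine for 15 min at 28°C or 4°C. Washing was 10 min on ice in PBS or PBS with 100 μM unlabeled sitamaquine, then twice in PBS. Cell-associated radioactivity in 1% Triton X-100 lysates was counted by liquid scintillation and related to Bradford protein.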

For data set [4], the system named is Leishmania major. Nature of the data set: Antiparasitic activity against wild type amastigotes of Leishmania major AP3-complemented after 3 days by Alamar blue assay. The settings on record: 72 h. In kind it is functional, organism-based.
Data set [5] deals with Leishmania donovani. Nature of the data set: Drug uptake in 1 mM N-ethylmaleimde pretreated Leishmania donovani at 5 uM after 15 mins by liquid scintillation counting. Format: ADME, organism-based. As to conditions: in vivo, 0.25 h. A digest of the protocol:
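Parasites were treated with 1 mM NEM for 15 min on ice, then resuspended in fresh HBS. Cells at 2 × 10^7/ml were given 5 μM [14C]sitamaquine for 15 min at 28°C. Washing was 10 min on ice in PBS with 100 μM sitamaquine, then twice in PBS. Lysates in 1% Triton X-100 were read by scintillation counting, with Bradford protein.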

Data set [6] relates to Leishmania tropica. Nature of the data set: Drug uptake in Leishmania tropica MHOM/SU/60/LCR-L39 assessed as reduction in fluorescence of LysoTracker Green by Flow cytometry analysis. In kind it is ADME, organism-based. As to conditions: in vivo. A digest of the protocol:
(§2)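 Promastigotes at 4 × 10^6 cells/ml were loaded with 100 nM LysoTracker Green DND-26 in HBS for 10 min at 28°C. They were then exposed to 1, 10 or 30 μM sitamaquine for 15 min at 28°C, washed and resuspended in PBS. Flow cytometry used 488 nm excitation and 515–545 nm emission after gating out dead cells and debris. Signal expressed as % of untreated.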

The subject of data set [7] is Leishmania donovani. The data set can be described thus: Drug uptake in Leishmania donovani at 10 uM for 10 mins by flow cytometry in presence of ionophores monensin. In kind it is ADME, organism-based. As to conditions: in vivo. For orientation: Flow cytometry measures light scatter and fluorescence of single cells or particles in a stream.
The test system of data set [8] is Leishmania donovani. Nature of the data set: Drug uptake in Leishmania donovani at 5 uM after 15 mins at 28 degC by liquid scintillation counting. Format: ADME, organism-based. As to conditions: in vivo, 0.25 h. A digest of the protocol:
as §1

For a further data set, the system named is Leishmania braziliensis. The data set can be described thus: Antiparasitic activity against Leishmania braziliensis MHOM/PE/03/LH2419 after 3 days by Alamar blue assay. In kind it is functional, organism-based. As to conditions: MHOM/PE/03/LH2419, 72 h. A digest of the protocol: (§3)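 Promastigotes grown at 28°C in RPMI 1640-modified medium with 20% heat-inactivated FBS and harvested after 48 h of growth. Exposed to increasing sitamaquine concentrations for 72 h at 28°C. Growth read by Alamar Blue fluorescence (excitation 530 nm, emission 585 nm). EC50 taken as the concentration giving 50% growth inhibition. Run three times in duplicate.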
In general terms: Alamar Blue is a resazurin reagent that responds to reducing activity.

The subject of a further data set is Leishmania mexicana. Nature of the data set: Antiparasitic activity against Leishmania mexicana M9012 after 3 days by Alamar blue assay. The settings on record: M9012, 72 h. Format: functional, organism-based. A digest of the protocol: as §3
The next data set deals with Leishmania sp. The data set can be described thus: Antiparasitic activity against promastigotes of Leishmania sp. after 3 days by Alamar blue assay. As to conditions: 72 h. In kind it is functional, organism-based. The gist of the method: as §3
Data set [9] relates to Leishmania tropica. The data set can be described thus: Antiparasitic activity against Leishmania tropica MHOM/SU/60/LCR-L39 after 3 days by Alamar blue assay. Format: functional, organism-based. The settings on record: MHOM/SU/60/LCR-L39, 72 h. A digest of the protocol: as §3
Data set [10] has as its system Leishmania donovani. The data set can be described thus: Drug uptake in Leishmania donovani at 5 uM after 15 mins at 4 degC by liquid scintillation counting. In kind it is ADME, organism-based. As to conditions: in vivo, 0.25 h. A digest of the protocol: as §1
Data set [11] has as its system Leishmania donovani. The data set can be described thus: Antiparasitic activity against Leishmania donovani MHOM/ET/67/L82 after 3 days by Alamar blue assay. Format: functional, organism-based. As to conditions: MHOM/ET/67/L82, 72 h. A digest of the protocol: as §3
The subject of data set [12] is Leishmania donovani. The data set can be described thus: Drug uptake in Leishmania donovani at 5 uM after 15 mins at pH 8 by liquid scintillation counting. Format: ADME, organism-based. As to conditions: in vivo, pH 8, 0.25 h. The gist of the method:
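Parasites were incubated at 28°C with [14C]sitamaquine in HBS adjusted to various pHs, up to pH 8. Cells were chilled, then washed 10 min on ice in PBS with 100 μM sitamaquine and twice in PBS. Uptake was quantified by liquid scintillation counting of Triton X-100 lysates, with Bradford protein. Means of three independent experiments.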

The subject of data set [13] is Leishmania donovani. The data set can be described thus: Drug uptake in Leishmania donovani at 10 uM for 10 mins by flow cytometry in presence of 20 mM NH4Cl acidic organelles alkalinization inducer. Format: ADME, organism-based. As to conditions: in vivo.
For data set [14], the system named is Leishmania tropica. Nature of the data set: Drug uptake in Leishmania tropica MHOM/SU/74/SAF-K27 assessed as reduction in fluorescence of LysoTracker Green by Flow cytometry analysis. The settings on record: in vivo. In kind it is ADME, organism-based. A digest of the protocol:
as §2

Data set [15] concerns Leishmania donovani. Nature of the data set: Drug uptake in Leishmania donovani at 10 uM for 10 mins by flow cytometry in presence of nigericin. In kind it is ADME, organism-based. As to conditions: in vivo.
Data set [16] concerns Leishmania donovani. The data set can be described thus: Drug uptake in Leishmania donovani MHOM/ET/67/L82 assessed as reduction in fluorescence of LysoTracker Green by Flow cytometry analysis. The settings on record: in vivo. Format: ADME, organism-based. The gist of the method:
as §2

For a further data set, the system named is Leishmania infantum. The data set can be described thus: Antiparasitic activity against Leishmania infantum MHOM/ES/1993/BCN-99 after 3 days by Alamar blue assay. Format: functional, organism-based. As to conditions: MHOM/ES/1993/BCN-99, 72 h. The gist of the method:
as §3

Data set [17] deals with Leishmania donovani. Nature of the data set: Drug uptake in Leishmania donovani MHOM/IN/80/DD8 assessed as reduction in fluorescence of LysoTracker Green by Flow cytometry analysis. In kind it is ADME, organism-based. The settings on record: in vivo. The gist of the method: as §2

Turning to `CCN(CC)CCCCCCNc1cc(O[14CH3])cc2c(C)ccnc12.Cl.Cl`, the EC50 in the data set with Leishmania major [1] worked out at 3.9 µM; in the data set on Leishmania major [4] it was 4.3 µM. In addition, the Drug uptake result in the data set with Leishmania major [2] is reported as “Not Active”; in the data set on Leishmania major [3] it was “Active”; with Leishmania donovani [5], “Active”.
`CCN(CC)CCCCCCNc1cc(OC)cc2c(C)ccnc12.Cl.Cl`: the Drug uptake entry in the data set on Leishmania tropica [6] is listed as “Active”; in the data set with Leishmania donovani [7], “Not Active”; in the data set on Leishmania donovani [8] it was “Active”; in the data set with Leishmania donovani [10], “Active”; in the data set with Leishmania donovani [12], “Active”; in the data set with Leishmania donovani [13] it was “Not Active”. Moreover, the Drug uptake entry with Leishmania tropica [14] is given as “Active”; in the data set on Leishmania donovani [15] it was “Not Active”; with Leishmania donovani [16], “Active”; in the data set with Leishmania donovani [17], “Active”. The EC50 with Leishmania braziliensis was determined as 9.5 µM; with Leishmania mexicana, 9.5 µM; in the data set with Leishmania sp., 5.7 µM; in the data set on Leishmania tropica [9] it was 9.5 µM; in the data set on Leishmania donovani [11] it was 9.5 µM; in the data set on Leishmania infantum, 9.5 µM.

A word on the EC50: it is the concentration needed to bring the measured effect to its halfway point.
